Measurements published in ChEMBL document CHEMBL4330069, “Boosting the efficacy of anti-MRSA β-lactam antibiotics via an easily accessible, non-cytotoxic and orally bioavailable FtsZ inhibitor” (Eur J Med Chem, 2019).
≈ marks a conversion by molar mass, not a printed value.

Columns and labels:
Staphylococcus aureus [1] = test: Antibacterial activity against multidrug-resistant Staphylococcus aureus ATCC 43300 infected in BALB/C mouse assessed as mouse survival at 50 mg/kg, ip bid measured on day 4 post infection (reference value: 50%); type: functional
Staphylococcus aureus [2] = test: Antibacterial activity against multidrug-resistant Staphylococcus aureus isolate 3589 by broth microdilution assay; type: functional
In short: (§1)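 Broth microdilution MIC per CLSI guidelines against clinical MRSA isolates, for β-lactams and test compound alone and in combination. Compounds were dissolved in DMSO. Growth was read by eye, in duplicate. FIC index = FIC(compound) + FIC(drug); synergy defined as FIC index ≤0.5.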

Staphylococcus aureus [3] = test: Antibacterial activity against multidrug-resistant Staphylococcus aureus isolate 256 by broth microdilution assay; type: functional; in short: as §1
Staphylococcus aureus [4] = test: Antibacterial activity against multidrug-resistant Staphylococcus aureus isolate 774 by broth microdilution assay; type: functional; in short: as §1
Staphylococcus aureus [5] = test: Synergistic antibacterial activity against multidrug-resistant Staphylococcus aureus isolate 254 in presence of amoxicillin by broth microdilution assay; type: functional
In short: (§2)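 CLSI broth microdilution on clinical MRSA isolates. MICs were measured for the β-lactam alone, the test agent alone and the two combined. Compounds were dissolved in DMSO, and growth inhibition was scored by eye. FIC index is the sum, over both agents, of MIC in combination divided by MIC alone. An FIC index ≤0.5 was taken as synergy.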

Staphylococcus aureus [6] = test: Synergistic antibacterial activity against multidrug-resistant Staphylococcus aureus isolate 1344 in presence of amoxicillin by broth microdilution assay; type: functional
In short: (§3)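 Clinical MRSA isolate panel; compound and β-lactam tested alone and in combination by CLSI broth microdilution, compounds dissolved in DMSO, growth inhibition scored by eye, run in duplicate. FIC index = FIC(compound) + FIC(drug), each the MIC in combination divided by the MIC alone; an index ≤ 0.5 was called synergy.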

Staphylococcus aureus [7] = test: Synergistic antibacterial activity against multidrug-resistant Staphylococcus aureus isolate 2901 in presence of amoxicillin by broth microdilution assay; type: functional; in short: as §2
Staphylococcus aureus [8] = test: Synergistic antibacterial activity against multidrug-resistant Staphylococcus aureus isolate 3589 in presence of amoxicillin by broth microdilution assay; type: functional
Staphylococcus aureus [9] = test: Synergistic antibacterial activity against multidrug-resistant Staphylococcus aureus isolate 2516 in presence of amoxicillin by broth microdilution assay; type: functional; in short: as §3
Staphylococcus aureus [10] = test: Synergistic antibacterial activity against multidrug-resistant Staphylococcus aureus isolate 1749 in presence of amoxicillin by broth microdilution assay; type: functional; in short: as §3
Staphylococcus aureus [11] = test: Synergistic antibacterial activity against multidrug-resistant Staphylococcus aureus isolate 2490 in presence of methicillin by broth microdilution assay; type: functional; in short: as §3
Staphylococcus aureus [12] = test: Synergistic antibacterial activity against multidrug-resistant Staphylococcus aureus isolate 3589 in presence of methicillin by broth microdilution assay; type: functional
Staphylococcus aureus [13] = test: Synergistic antibacterial activity against multidrug-resistant Staphylococcus aureus isolate 1136 in presence of methicillin by broth microdilution assay; type: functional; in short: as §3
Staphylococcus aureus [14] = test: Synergistic antibacterial activity against multidrug-resistant Staphylococcus aureus isolate 1717 in presence of methicillin by broth microdilution assay; type: functional; in short: as §3
Staphylococcus aureus [15] = test: Synergistic antibacterial activity against multidrug-resistant Staphylococcus aureus isolate 417 in presence of cloxacillin by broth microdilution assay; type: functional
Staphylococcus aureus [16] = test: Synergistic antibacterial activity against multidrug-resistant Staphylococcus aureus isolate 2919 in presence of cloxacillin by broth microdilution assay; type: functional; in short: as §2
Staphylococcus aureus [17] = test: Synergistic antibacterial activity against multidrug-resistant Staphylococcus aureus isolate 2973 in presence of cloxacillin by broth microdilution assay; type: functional; in short: as §2
Staphylococcus aureus [18] = test: Synergistic antibacterial activity against multidrug-resistant Staphylococcus aureus isolate 1749 in presence of cefuroxime by broth microdilution assay; type: functional; in short: as §3
Staphylococcus aureus [19] = test: Synergistic antibacterial activity against multidrug-resistant Staphylococcus aureus isolate 3580 in presence of cefuroxime by broth microdilution assay; type: functional
Staphylococcus aureus [20] = test: Synergistic antibacterial activity against multidrug-resistant Staphylococcus aureus isolate 2490 in presence of meropenem by broth microdilution assay; type: functional; in short: as §3
Staphylococcus aureus [21] = test: Synergistic antibacterial activity against multidrug-resistant Staphylococcus aureus isolate 254 in presence of meropenem by broth microdilution assay; type: functional; in short: as §2
Staphylococcus aureus [22] = test: Synergistic antibacterial activity against multidrug-resistant Staphylococcus aureus isolate 2901 in presence of meropenem by broth microdilution assay; type: functional; in short: as §2
Staphylococcus aureus [23] = test: Synergistic antibacterial activity against multidrug-resistant Staphylococcus aureus isolate 256 in presence of meropenem by broth microdilution assay; type: functional; in short: as §2
Staphylococcus aureus [24] = test: Synergistic antibacterial activity against multidrug-resistant Staphylococcus aureus isolate 2516 in presence of meropenem by broth microdilution assay; type: functional; in short: as §2
Staphylococcus aureus [25] = test: Synergistic antibacterial activity against multidrug-resistant Staphylococcus aureus isolate 3267 in presence of meropenem by broth microdilution assay; type: functional; in short: as §2
Staphylococcus aureus [26] = test: Synergistic antibacterial activity against multidrug-resistant Staphylococcus aureus isolate 2973 in presence of meropenem by broth microdilution assay; type: functional; in short: as §2
Staphylococcus aureus [27] = test: Synergistic antibacterial activity against multidrug-resistant Staphylococcus aureus isolate 1344 assessed as fractional Inhibitory concentration index in presence of amoxicillin by broth microdilution assay; type: functional
In short: (§4)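 CLSI broth microdilution run on clinical MRSA isolates with each β-lactam alone, the test agent alone, and the two combined; agents dissolved in DMSO. Growth inhibition was read by eye. FIC index = FIC(compound) + FIC(β-lactam), where each FIC is the MIC in combination divided by the MIC alone. An index ≤0.5 was taken as synergy.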

Staphylococcus aureus [28] = test: Synergistic antibacterial activity against multidrug-resistant Staphylococcus aureus isolate 1136 assessed as fractional Inhibitory concentration index in presence of amoxicillin by broth microdilution assay; type: functional; in short: as §4
Staphylococcus aureus [29] = test: Synergistic antibacterial activity against multidrug-resistant Staphylococcus aureus isolate 1717 assessed as fractional Inhibitory concentration index in presence of amoxicillin by broth microdilution assay; type: functional; in short: as §4
Staphylococcus aureus [30] = test: Synergistic antibacterial activity against multidrug-resistant Staphylococcus aureus isolate 1344 assessed as fractional Inhibitory concentration index in presence of methicillin by broth microdilution assay; type: functional; in short: as §4
Staphylococcus aureus [31] = test: Synergistic antibacterial activity against multidrug-resistant Staphylococcus aureus isolate 358 assessed as fractional Inhibitory concentration index in presence of methicillin by broth microdilution assay; type: functional
Staphylococcus aureus [32] = test: Synergistic antibacterial activity against multidrug-resistant Staphylococcus aureus isolate 1344 assessed as fractional Inhibitory concentration index in presence of cloxacillin by broth microdilution assay; type: functional; in short: as §4
Staphylococcus aureus [33] = test: Synergistic antibacterial activity against multidrug-resistant Staphylococcus aureus isolate 2728 assessed as fractional Inhibitory concentration index in presence of cloxacillin by broth microdilution assay; type: functional
Staphylococcus aureus [34] = test: Synergistic antibacterial activity against multidrug-resistant Staphylococcus aureus isolate 1344 assessed as fractional Inhibitory concentration index in presence of meropenem by broth microdilution assay; type: functional; in short: as §4
Staphylococcus aureus [35] = test: Synergistic antibacterial activity against multidrug-resistant Staphylococcus aureus isolate 3332 assessed as fractional Inhibitory concentration index in presence of meropenem by broth microdilution assay; type: functional
Staphylococcus aureus [36] = test: Synergistic antibacterial activity against multidrug-resistant Staphylococcus aureus isolate 3267 assessed as fractional Inhibitory concentration index in presence of meropenem by broth microdilution assay; type: functional
Staphylococcus aureus [37] = test: Synergistic antibacterial activity against multidrug-resistant Staphylococcus aureus isolate 1749 assessed as fractional Inhibitory concentration index in presence of meropenem by broth microdilution assay; type: functional; in short: as §4
Staphylococcus aureus [38] = test: Synergistic antibacterial activity against multidrug-resistant Staphylococcus aureus isolate 2728 assessed as fractional Inhibitory concentration index in presence of meropenem by broth microdilution assay; type: functional
[39] = AUC (0 to infinity) in Sprague-Dawley rat at 50 mg/kg, po by UPLC-MS/MS analysis; type: ADME, organism-based; design: dose 50 mg/kg, route oral, time infinity; settings: in vivo

CCCCCCCCCNc1ccc(F)c(C(N)=O)c1F
Activity (Staphylococcus aureus [1]): 40% | MIC (Staphylococcus aureus [2]): 8 µg/mL (≈ 26.8 µM) | MIC (Staphylococcus aureus [3]): 1020 µg/mL (≈ 3430 µM) | MIC (Staphylococcus aureus [4]): 512 µg/mL (≈ 1720 µM) | MIC (Staphylococcus aureus [5]): 8 µg/mL | MIC (Staphylococcus aureus [6]): 16 µg/mL | MIC (Staphylococcus aureus [7]): 16 µg/mL | MIC (Staphylococcus aureus [8]): 8 µg/mL | MIC (Staphylococcus aureus [9]): 8 µg/mL | MIC (Staphylococcus aureus [10]): 2 µg/mL | MIC (Staphylococcus aureus [11]): 4 µg/mL | MIC (Staphylococcus aureus [12]): 4 µg/mL | MIC (Staphylococcus aureus [13]): 4 µg/mL | MIC (Staphylococcus aureus [14]): 2 µg/mL | MIC (Staphylococcus aureus [15]): 2 µg/mL | MIC (Staphylococcus aureus [16]): 1 µg/mL | MIC (Staphylococcus aureus [17]): 1 µg/mL | MIC (Staphylococcus aureus [18]): 2 µg/mL | MIC (Staphylococcus aureus [19]): 2 µg/mL | MIC (Staphylococcus aureus [20]): 4 µg/mL | MIC (Staphylococcus aureus [21]): 8 µg/mL | MIC (Staphylococcus aureus [22]): 4 µg/mL | MIC (Staphylococcus aureus [23]): 8 µg/mL | MIC (Staphylococcus aureus [24]): 4 µg/mL | MIC (Staphylococcus aureus [25]): 8 µg/mL | MIC (Staphylococcus aureus [26]): 4 µg/mL | fractional inhibitory concentration index (FICI) (Staphylococcus aureus [27]): 1.1 | fractional inhibitory concentration index (FICI) (Staphylococcus aureus [28]): 1 | fractional inhibitory concentration index (FICI) (Staphylococcus aureus [29]): 1.1 | fractional inhibitory concentration index (FICI) (Staphylococcus aureus [30]): 0.3 | fractional inhibitory concentration index (FICI) (Staphylococcus aureus [31]): 0.3 | fractional inhibitory concentration index (FICI) (Staphylococcus aureus [32]): 0.1 | fractional inhibitory concentration index (FICI) (Staphylococcus aureus [33]): 1 | fractional inhibitory concentration index (FICI) (Staphylococcus aureus [34]): 2 | fractional inhibitory concentration index (FICI) (Staphylococcus aureus [35]): 2.3 | fractional inhibitory concentration index (FICI) (Staphylococcus aureus [36]): 4 | fractional inhibitory concentration index (FICI) (Staphylococcus aureus [37]): 10 | fractional inhibitory concentration index (FICI) (Staphylococcus aureus [38]): 2 | AUC(0-inf) [39]: 10300 ng·h/mL
